Laboratory results taken from ChEMBL document CHEMBL3352430, “4-Aminopyridyl-based CYP51 inhibitors as anti-Trypanosoma cruzi drug leads with improved pharmacokinetic profile and in vivo potency” (J Med Chem, 2014).

tested on: Intestine; assay: Drug uptake in mouse intestine at 50 mg/kg, po in 20% Kolliphor measured at 8 hrs post dose; type: ADME, organism-based; design: dose 50 mg/kg, route oral; conditions: in vivo; call rule not given here
How it was run: (§1)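 Female Swiss Webster mice, 8 weeks old, given a single 50 mg/kg oral gavage dose in 20% HPβCD or 20% Kolliphor. Tissues taken from three mice at 2 and 8 h post dose. Homogenized by probe sonication in PBS (1:4 w/v), protein precipitated with acetonitrile, and compound measured by LC-MS/MS in μM.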

Which Drug uptake does the source give for `O=C(N[C@H](Cc1c[nH]c2ccccc12)C(=O)Nc1ccncc1)c1ccc(-c2ccc(F)c(C(F)(F)F)c2)cc1F` here?
The Drug uptake was “Active”.

tested on: not listed separately; assay: Clearance in mouse at 50 mg/kg, po in 20% HP-beta-CD; type: ADME, organism-based; design: dose 50 mg/kg, route oral; conditions: in vivo
How it was run: (§2)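 Female Swiss Webster mice, 8 weeks old, given one oral gavage dose of 50 mg/kg as a 10 mg/mL preparation in the named vehicle (20% HPβCD suspension or 20% Kolliphor). Plasma sampled at about 0.25, 0.5, 1, 2, 4, 6, 8, 12 and 24 h, n = 3 per time point. Protein precipitated with 5 volumes acetonitrile, filtered, then LC-MS/MS. Values are averages of three mice.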

With `O=C(N[C@H](Cc1c[nH]c2ccccc12)C(=O)Nc1ccncc1)c1ccc(-c2ccc(F)c(C(F)(F)F)c2)cc1F` as the compound, how does the CL/F read?
Its CL/F is 52.5 mL/min/kg.

tested on: Trypanosoma cruzi; assay: Antitrypanosomal activity against Trypanosoma cruzi amastigotes infected in mouse C2C12 cells after 72 hrs by DAPI staining method; type: functional, organism-based; conditions: C2C12, 72 h

For `O=C(N[C@H](Cc1c[nH]c2ccccc12)C(=O)Nc1ccncc1)c1ccc(-c2ccc(F)c(C(F)(F)F)c2)cc1F`, which EC50 is on record?
Its EC50 is 170 nM.

tested on: Trypanosoma cruzi; assay: Antitrypanosomal activity against Trypanosoma cruzi Y luc infected in mouse assessed as inhibition of parasitemia at 25 mg/kg, po bid in 20% Kolliphor administered for 4 consecutive days starting on day 3 of infection measured on day 7 post infection relative to vehicle-treated control; type: functional; conditions: not given
How it was run: (§3)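 Female Swiss Webster mice, 8 weeks old, infected ip with 10^5 T. cruzi Y luc trypomastigotes. Only mice with detectable luminescence on day 3 were treated. Compound given by oral gavage bid for four days, as a suspension in 20% HPβCD or a solution in 20% Kolliphor, five mice per group. Vehicle group and benznidazole 50 mg/kg served as controls. On day 7, mice were injected ip with 150 mg/kg d-luciferin and imaged after 5 min under isoflurane. Percent inhibition calculated against untreated mice; two-tailed paired t test.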

With `O=C(N[C@H](Cc1c[nH]c2ccccc12)C(=O)Nc1ccncc1)c1ccc(-c2ccc(F)c(C(F)(F)F)c2)cc1F` as the compound, how does the inhibition in vivo at 25 mg/kg read?
The inhibition in vivo at 25 mg/kg was 89.1%.

tested on: Liver; assay: Half life in mouse liver microsomes; type: ADME; conditions: not given

Which t1/2 does the source give for `O=C(N[C@H](Cc1c[nH]c2ccccc12)C(=O)Nc1ccncc1)c1ccc(-c2ccc(F)c(C(F)(F)F)c2)cc1F` here?
The t1/2 was 58 min.

tested on: not listed separately; assay: AUClast in mouse at 50 mg/kg, po in 20% Kolliphor; type: ADME, organism-based; design: time 0 - last, dose 50 mg/kg, route oral; conditions: plasma; how it was run: as §2

Which AUC(0-t) does the source give for `O=C(N[C@H](Cc1c[nH]c2ccccc12)C(=O)Nc1ccncc1)c1ccc(-c2ccc(F)c(C(F)(F)F)c2)cc1F` here?
The AUC(0-t) was 84.5 µM·h.

tested on: Trypanosoma cruzi; assay: Antitrypanosomal activity against Trypanosoma cruzi Y luc infected in mouse assessed as inhibition of parasitemia at 50 mg/kg, po bid in 20% Kolliphor administered for 4 consecutive days starting on day 3 of infection measured on day 7 post infection relative to vehicle-treated control; type: functional; conditions: not given; how it was run: as §3

With `O=C(N[C@H](Cc1c[nH]c2ccccc12)C(=O)Nc1ccncc1)c1ccc(-c2ccc(F)c(C(F)(F)F)c2)cc1F` as the compound, how does the inhibition in vivo at 50 mg/kg read?
The inhibition in vivo at 50 mg/kg was 97.4%.

tested on: Liver microsome; assay: Half life in human liver microsomes; type: ADME; conditions: not given

With `O=C(N[C@H](Cc1c[nH]c2ccccc12)C(=O)Nc1ccncc1)c1ccc(-c2ccc(F)c(C(F)(F)F)c2)cc1F` as the compound, how does the t1/2 read?
Its t1/2 is 29 min.

tested on: Liver; assay: Drug uptake in mouse liver at 50 mg/kg, po in 20% Kolliphor measured at 8 hrs post dose; type: ADME, organism-based; design: dose 50 mg/kg, route oral; conditions: in vivo; how it was run: as §1

With `O=C(N[C@H](Cc1c[nH]c2ccccc12)C(=O)Nc1ccncc1)c1ccc(-c2ccc(F)c(C(F)(F)F)c2)cc1F` as the compound, how does the Drug uptake read?
Its Drug uptake is “Active”.

tested on: not listed separately; assay: Tmax in mouse at 50 mg/kg, po in 20% Kolliphor; type: ADME, organism-based; design: dose 50 mg/kg, route oral; conditions: in vivo; how it was run: as §2

For `O=C(N[C@H](Cc1c[nH]c2ccccc12)C(=O)Nc1ccncc1)c1ccc(-c2ccc(F)c(C(F)(F)F)c2)cc1F`, which Tmax is on record?
Its Tmax is 280 min.

tested on: Lung; assay: Drug uptake in mouse lung at 50 mg/kg, po in 20% HP-beta-CD measured at 8 hrs post dose; type: ADME, organism-based; design: dose 50 mg/kg, route oral; conditions: in vivo; how it was run: as §1

Which Drug uptake does the source give for `O=C(N[C@H](Cc1c[nH]c2ccccc12)C(=O)Nc1ccncc1)c1ccc(-c2ccc(F)c(C(F)(F)F)c2)cc1F` here?
The Drug uptake was “Active”.

tested on: Liver microsome; assay: Half life in rat liver microsomes; type: ADME; conditions: not given

Which t1/2 does the source give for `O=C(N[C@H](Cc1c[nH]c2ccccc12)C(=O)Nc1ccncc1)c1ccc(-c2ccc(F)c(C(F)(F)F)c2)cc1F` here?
The t1/2 was 27 min.

molecular target: Cytochrome P450 3A4 (Homo sapiens, UniProt P08684); assay: Inhibition of CYP3A4 in human liver microsomes at 1 uM; type: ADME; conditions: not given
Sequence (P08684 whole entry): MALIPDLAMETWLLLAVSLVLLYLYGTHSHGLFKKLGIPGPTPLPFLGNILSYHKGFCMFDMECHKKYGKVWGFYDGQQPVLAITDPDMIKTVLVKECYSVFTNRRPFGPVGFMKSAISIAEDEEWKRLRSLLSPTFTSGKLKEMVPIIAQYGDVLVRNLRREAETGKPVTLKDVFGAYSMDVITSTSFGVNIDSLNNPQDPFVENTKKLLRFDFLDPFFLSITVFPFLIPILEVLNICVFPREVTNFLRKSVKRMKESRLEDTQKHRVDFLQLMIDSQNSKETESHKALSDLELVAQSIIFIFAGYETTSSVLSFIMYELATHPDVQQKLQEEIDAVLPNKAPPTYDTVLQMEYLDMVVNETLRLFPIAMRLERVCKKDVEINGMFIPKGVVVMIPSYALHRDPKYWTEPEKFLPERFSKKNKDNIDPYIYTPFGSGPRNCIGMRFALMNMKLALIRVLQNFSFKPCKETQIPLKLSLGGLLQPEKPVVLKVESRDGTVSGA

For `O=C(N[C@H](Cc1c[nH]c2ccccc12)C(=O)Nc1ccncc1)c1ccc(-c2ccc(F)c(C(F)(F)F)c2)cc1F`, which “inhibition (INH)” value is on record?
The value was 9%.

tested on: not listed separately; assay: Drug uptake in mouse fat at 50 mg/kg, po in 20% HP-beta-CD measured at 8 hrs post dose; type: ADME, organism-based, Adipose tissue; design: dose 50 mg/kg, route oral; conditions: in vivo; how it was run: as §1

For `O=C(N[C@H](Cc1c[nH]c2ccccc12)C(=O)Nc1ccncc1)c1ccc(-c2ccc(F)c(C(F)(F)F)c2)cc1F`, which Drug uptake is on record?
Its Drug uptake is “Active”.

tested on: not listed separately; assay: Drug uptake in mouse fat at 50 mg/kg, po in 20% Kolliphor measured at 8 hrs post dose; type: ADME, organism-based, Adipose tissue; design: dose 50 mg/kg, route oral; conditions: in vivo; how it was run: as §1

With `O=C(N[C@H](Cc1c[nH]c2ccccc12)C(=O)Nc1ccncc1)c1ccc(-c2ccc(F)c(C(F)(F)F)c2)cc1F` as the compound, how does the Drug uptake read?
The Drug uptake was “Active”.

molecular target: Sterol 14-alpha demethylase (Trypanosoma cruzi (strain CL Brener), UniProt Q7Z1V1); assay: Binding affinity to Trypanosoma cruzi CYP51 by UV-vis titration method; conditions: read-out: Kd(app)
Sequence (Q7Z1V1 whole entry): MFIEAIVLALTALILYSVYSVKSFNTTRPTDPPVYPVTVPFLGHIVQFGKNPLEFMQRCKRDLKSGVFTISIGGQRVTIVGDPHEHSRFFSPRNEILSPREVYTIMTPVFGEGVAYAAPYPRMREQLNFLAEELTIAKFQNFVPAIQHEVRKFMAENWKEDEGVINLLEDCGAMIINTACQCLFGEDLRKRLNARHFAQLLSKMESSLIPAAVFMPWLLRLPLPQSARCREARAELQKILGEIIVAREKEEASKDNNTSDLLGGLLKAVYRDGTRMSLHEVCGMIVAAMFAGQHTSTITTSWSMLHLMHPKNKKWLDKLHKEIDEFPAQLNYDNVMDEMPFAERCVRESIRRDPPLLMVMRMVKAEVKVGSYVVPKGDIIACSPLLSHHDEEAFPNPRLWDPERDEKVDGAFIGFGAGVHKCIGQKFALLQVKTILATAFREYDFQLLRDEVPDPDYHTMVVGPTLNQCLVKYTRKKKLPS

For `O=C(N[C@H](Cc1c[nH]c2ccccc12)C(=O)Nc1ccncc1)c1ccc(-c2ccc(F)c(C(F)(F)F)c2)cc1F`, which Kd is on record?
The Kd was at most 10 nM.

tested on: not listed separately; assay: Drug uptake in mouse skeletal muscle at 50 mg/kg, po in 20% HP-beta-CD measured at 8 hrs post dose; type: ADME, organism-based, Muscle tissue; design: dose 50 mg/kg, route oral; conditions: in vivo; how it was run: as §1

For `O=C(N[C@H](Cc1c[nH]c2ccccc12)C(=O)Nc1ccncc1)c1ccc(-c2ccc(F)c(C(F)(F)F)c2)cc1F`, which Drug uptake is on record?
Its Drug uptake is “Active”.
